L major viab – Leishmania major promastigote growth inhibition; Leishmania major promastigotes, resazurin fluorescence viability; inhibition, % at 10 µM; actives 9% (n = 200,000); AID 1063; in the data active means inhibition above about 50%;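 further: promastigotes grown with compound for 44 hours at 28 °C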
PMI act satM6P – PMI (human) activation, high substrate; P34949; coupled PMI enzyme assay, resazurin fluorescence, 20 min; stronger effect = higher value; 1 = untreated enzyme, 0 = substrate-free blank; activation factor at 20 µM; actives 0.34% (n = 190,000); AID 1216;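 active means activation factor of 2 or more at 20 µM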
Target sequence (P34949 whole entry, looked up): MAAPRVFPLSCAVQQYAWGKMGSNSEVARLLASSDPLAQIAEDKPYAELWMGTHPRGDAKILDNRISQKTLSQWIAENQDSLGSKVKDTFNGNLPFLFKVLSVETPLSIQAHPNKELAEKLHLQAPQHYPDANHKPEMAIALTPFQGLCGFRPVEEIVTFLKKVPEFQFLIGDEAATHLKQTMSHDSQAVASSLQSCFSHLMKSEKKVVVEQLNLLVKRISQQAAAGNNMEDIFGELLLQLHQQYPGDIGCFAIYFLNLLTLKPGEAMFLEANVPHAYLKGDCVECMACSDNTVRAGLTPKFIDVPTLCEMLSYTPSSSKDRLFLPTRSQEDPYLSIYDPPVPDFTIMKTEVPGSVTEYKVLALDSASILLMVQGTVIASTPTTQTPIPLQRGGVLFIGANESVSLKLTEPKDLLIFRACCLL
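Test system – human PMI in coupled enzyme assay · Timing – 20 min incubation at room temperature · Detection – Diaphorase-driven resazurin-to-resorufin fluorescence, excitation 544, emission 590 nm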
PMI act – phosphomannose isomerase (human) activation. P34949. activation factor at 20 µM. actives 0.005% (n = 190,000). purified human PMI, coupled resazurin fluorescence, 20 min; stronger effect = higher value; 1 = vehicle control, 0 substrate-free wells;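 active means activation factor of 2 or more at 20 µM, relative to plate controls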
WT yeast gro inh – growth inhibition of WT yeast, mitochondrial fusion screen; inhibition, % at 10 µM; mitochondrial fusion phenotypic screen, WT strain; actives 2.1% (n = 190,000); in the data active means inhibition above about 58%; tested in S. cerevisiae
m-calpain inh – inhibitors of pig calpain II; purified calpain II, fluorogenic peptide substrate, 30 min; inhibition, % at 16 µM; actives 0.37% (n = 220,000);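 active means inhibition above about 50%, limit read from the data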
Rad51 HR inh – blocks human Rad51 in homologous recombination; AID 1385; inhibition, % at 10 µM; Q06609; hRad51 DNA strand exchange, fluorescence dequenching; actives 0.085% (n = 200,000);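 active means inhibition above 40% at the single screening dose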;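 further: 0% = DMSO control wells and 100% = blanks with heterologous ssDNA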
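Read-out basis: percent inhibition relative to plate controls and blanks / Assay system: human Rad51 nucleoprotein filaments preassembled on unlabelled ssDNA / Timing: filaments 15 min 37 °C, then compound 30 min / Control set: per-plate controls and blanks / Technique: fluorescence dequenching at 485/520 nm / Compound: 10 µM final, single point / Also added: Fluorescein- and BHQ1-tagged 47-mer duplex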
Active calls of the source: *; i = inactive; . = not tested or not shown; ! = not active in a repeat. Shown are actives, neighbours in structure and some others; about 9.8% of the full set was active somewhere.

SMILES	L major viab	PMI act satM6P	PMI act	WT yeast gro inh	m-calpain inh	Rad51 HR inh
O=S(=O)(c1cccs1)N1CCc2ccccc21	41	1	0.9	12	-25	0
CCOC(=O)C1CCC(CN(Cc2ccccc2)S(=O)(=O)c2ccc([N+](=O)[O-])cc2)CC1 (stereo not drawn)	22	1.2	1.3	71*	21	4
COc1ccc(C(=O)NN/C(=N/S(=O)(=O)c2ccc(C)cc2)c2ccccc2)cc1	.	.	.	.	-7	24
O=C(Nc1ccccc1C(=O)NC(Cc1ccc(O)cc1)C(=O)O)c1ccccc1 (stereo not drawn)	36	1	1	-7	12	20
CCN(C(=O)c1cc2ccccc2o1)C12CC3CC(CC(C3)C1)C2	-6	0.7	1	8	-26	0
COC(=O)NCC(c1cccnc1)N1CCN(c2ccccc2)CC1 (stereo not drawn)	45	1.1	1.2	4	-13	3
O=C1[C@H]2C(c3ccccc3)=NN(c3ccccc3)[C@H]2C(=O)N1c1ccccc1	0	0.9	0.9	16	i	-9
Fc1ccc(Cn2nnnc2C(c2ccc(Cl)cc2)N2CCSCC2)cc1 (stereo not drawn)	99*	0.9	0.9	44	3	-2
COc1ccccc1NC(=O)CN1CCN(CC(=O)Nc2ccc3c(c2)OCCO3)CC1	55*	1.1	1	5	-12	-4
COCCNc1nnnc2c1sc1nc(N3CCOCC3)c3c(c12)CCCC3	62*	1	0.9	-3	-24	29
Cc1ccnc(NS(=O)(=O)c2ccc(N)cc2)n1	-2	1	0.9	2	13	5
COC(=O)N/N=C/c1cn(Cc2c(Cl)cccc2Cl)c2ccccc12	12	0.9	0.8	63*	-7	3
CCOC(=O)N1CCN(C(=O)c2ccc3c(c2)sc2nc(-c4ccc(OC)cc4)cn23)CC1	98*	0.9	0.9	-5	-72	-2
CCCCc1oc2ccccc2c1C(=O)c1cc(I)c(OCCN(CC)CC)c(I)c1	99*	1.2	1.1	98	12	-3
CCOC(=O)c1cnc(SC)nc1Sc1ccccc1Cl	-4	0.9	0.9	67*	-3	2
Cc1ccc(-c2noc(CSc3nnc(CCc4ccccc4)n3-c3ccccc3)n2)cc1	12	0.9	0.8	50	38	-3
CC(C)CCN1CCN(C2CCN(c3ccccc3)CC2)CC1CCO (stereo not drawn)	89*	0.9	0.9	-15	-9	4
COc1ccc(-c2cc(C(F)(F)F)nc(SCCC(=O)N3CCCC3)n2)cc1	3	0.9	0.9	-5	-32	-2
COc1ccc(N2CCN(C(=O)c3ccccc3Br)CC2)c([N+](=O)[O-])c1	-5	0.9	1	24	11	-1
CCCCOc1c(Br)cc(/C=N/O)cc1OCC	11	0.9	0.9	69*	15	.
O=C(Nc1ccccc1-c1nnn(CC(=O)N2CCc3ccccc3C2)n1)C1CCC1	-3	0.9	0.8	-3	26	-7
O=C(Nc1nc(-c2ccc3c(c2)OCCO3)cs1)c1ccc(S(=O)(=O)N2CCCCC2)cc1	86*	1	1	21	-392	9
COCCCN1C(=O)c2[nH]nc(-c3ccccc3O)c2C1c1cccc(Cl)c1 (stereo not drawn)	36	0.8	0.8	0	-22	-3
Cc1cccc(C)c1OCC(O)CN1CCN(c2ccccc2)CC1 (stereo not drawn)	15	1	1	7	6	-1
COc1ccc2[nH]c(C)c(CCNC(=S)Nc3ccc(C)cc3)c2c1	92*	0.9	0.9	3	-4	1
SMILES	L major viab	PMI act satM6P	PMI act	WT yeast gro inh	m-calpain inh	Rad51 HR inh
COc1cccc(OCC(O)CN2CCC(Cc3ccccc3)CC2)c1 (stereo not drawn)	95*	1	1	-2	-3	8
NCCOc1ccccc1Cc1ccccc1	99*	1.1	1.1	0	26	-2
Oc1ccc(NCc2ccccc2OCc2ccccc2F)cc1	100*	0.8	0.6	16	-10	15
COc1ccccc1/C=C/C1=NC(=C\C=C/c2ccccc2)/C(=O)O1	69*	1	1	2	-46	-68
O=C1C=CC2C(c3ccc4c(c3)OCO4)CC1N2Cc1ccccc1 (stereo not drawn)	100*	0.4	0.9	9	-62	6
CC(C)c1ccc(-n2c(-c3ccccc3)c[n+]3c2CCc2ccccc2-3)cc1	100*	1	1.1	49	12	5
COC(=O)[C@@]1(Cc2ccc(F)cc2)[C@H]2c3cc(C(=O)N4CCCC4)n(CCc4ccccn4)c3C[C@H]2CN1C(=O)c1ccccc1	99*	0.9	0.9	20	-35	1
CC(C)=CCC/C(C)=C/C=N/NC(=O)c1ccccc1[N+](=O)[O-]	94*	1	1	5	4	1
NC(=O)CCC(NS(=O)(=O)c1ccc(Cl)cc1)C(=O)NCc1ccccc1 (stereo not drawn)	-5	1	0.9	-3	-9	-14
OCCC1CN(Cc2ccccc2-c2ccco2)CCN1C1CCCC1 (stereo not drawn)	40	0.8	0.8	12	2	-9
COc1cccc(/C(C)=N/NC(=O)Cc2c(C)[nH][nH]c2=O)c1	-5	1	1	0	-28	-10
O=C(Nc1cccc(Cl)c1)c1cc(S(=O)(=O)NCCc2ccc(Cl)cc2)ccc1F	5	1	0.9	46	30	-5
COc1ccc(/C=C/C(=O)Nc2ccncc2)cc1OC	3	.	.	-1	-358	.
CC(C)Cn1c(SCC(=O)NCc2ccc(Cl)cc2)nnc1-c1cccc(S(=O)(=O)N2CCOCC2)c1	-5	1	1	-3	5	-5
Cc1ccc(C)c(N2CCN(c3ccc(N4C(=O)COCC4=O)cc3[N+](=O)[O-])CC2)c1	44	1	0.9	4	-52	-1
N#Cc1ccc(OCC(=O)N/N=C/C2CC=CCC2)cc1 (stereo not drawn)	-6	0.8	1	7	-3	2
Cc1cc(C)c2c(=O)cc(C(F)(F)F)oc2n1	-5	1	1	-5	-32	.
CCCN(CCC)CCCNc1ccc(C(=O)Nc2cccc(OC)c2)cc1[N+](=O)[O-]	98*	1.1	1.1	3	15	0
CCOc1cc(CNc2ccc(O)cc2)ccc1OCc1ccc(Cl)cc1Cl	42	0.7	0.5	18	50	-2
Cc1cc(C)c(C)c(S(=O)(=O)Nc2ccccc2C(=O)NCCCN2CCOCC2)c1C	97*	0.9	1	11	-90	1
CCOc1ccc(-n2c(=O)c3sccc3n(Cc3ccc(C)cc3)c2=O)cc1	12	1	1	-7	-5	-3
O=C(CC12CC3CC(CC(C3)C1)C2)N/N=C/c1ccncc1	68*	0.9	1	4	21	3
CC(C)c1ccccc1NC(=O)COC(=O)c1ccc(Cl)c(S(=O)(=O)N2CCCCCC2)c1	60*	0.9	0.8	-23	27	8
